Data on three compounds can be found in ChEMBL document CHEMBL1781963, “Discovery of novel hepatoselective HMG-CoA reductase inhibitors for treating hypercholesterolemia: a bench-to-bedside case study on tissue selective drug distribution” (Bioorg Med Chem Lett, 2011).

pIC50: −log10 of the molar value.

Data set [1] in a line: Terminal half life in human plasma at 240 mg administered as single dose. Format: ADME, cell-free. The conditions noted are these: read-out: beta t1/2 (converted).
The next data set concerns Rattus norvegicus. Put plainly: Inhibition of HMG-CoA reductase in Sprague-Dawley rat assessed as reduction of mevalonate level in plasma at 10 mg/kg, po administered as single dose after 24 hrs relative to control. Format: functional.
The nature of data set [2]: Cmax in human plasma at 240 mg administered as single dose. The arrangement: dose 240 mg. Format: ADME, organism-based. In outline: (§1)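 Phase 1 single ascending oral dose in healthy volunteers, about 5–6 subjects per dose. Total plasma drug Cmax and AUC(0-∞) were measured. Free-drug exposures were derived using plasma protein binding.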
Data set [3] has as its system Homo sapiens. Put plainly: Inhibition of HMG-CoA reductase in human assessed as decrease in AUC (0 to 24 hrs) of mevalonate level in plasma at 240 mg administered as single dose relative to control. Format: functional.
Data set [4] concerns Plasma. Put plainly: fCmax in human plasma at 320 mg administered as single dose. Format: ADME, cell-free. In outline: (§2)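 Phase 1 single ascending oral dose in healthy volunteers, with N per dose group. Total plasma Cmax and AUC(0-∞) were measured. Free-drug exposures were derived from these using plasma protein binding (human plasma fu measured at 0.5 μg/mL).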
Data set [5] is described as follows: AUC (0 to infinity) in human plasma at 240 mg administered as single dose. The data set is classed as ADME, cell-free. Set-up: dose 240 mg, time infinity. In outline:
as §1

The subject of data set [6] is Plasma. Kind of data set: fCmax in human plasma at 120 mg administered as single dose. The data set is classed as ADME, cell-free. In outline: as §2
The nature of data set [7]: AUC (0 to infinity) in human plasma at 120 mg administered as single dose. Format: ADME, cell-free. Set-up: dose 120 mg, time infinity. The method, boiled down: as §1
The next data set relates to Syrian golden hamster. Put plainly: Inhibition of cholesterol synthesis in golden syrian hamster assessed as reduction of [14C]-cholesterol level at 10 mg/kg, po followed by 3 hrs after treated with 80 uCi, ip of [14C]-sodium acetate measured after 5 hrs by liquid scintillation counting relative to control. Particulars: Mesocricetus auratus. Format: functional. The method, boiled down:
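Separate hamster groups dosed po at 10 mg/kg at t = 0 h. 14C sodium acetate ip at t = 3 h, blood 14C cholesterol at t = 5 h. Percent change vs untreated controls, n = 8/group.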

For another data set, the system named is Hepatocyte. Put plainly: Inhibition of cholesterol synthesis in rat hepatocytes assessed as reduction of [14C]-cholesterol level using [14C]-acetic acid preincubated for 4 hrs before addition of [14C]-acetic acid by liquid scintillation counting. The data set is classed as functional, cell-based. The method, boiled down:
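Cholesterol synthesis inhibition measured in rat hepatocytes and rat myocyte cell line, giving IC50 for each. Mean ± SEM of n ≥ 2 independent determinations.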

Data set [8] has as its system Plasma. Put plainly: fAUC (0 to infinity) in human plasma at 10 mg administered as single dose. Format: ADME, cell-free. In outline:
as §2

Data set [9] can be described thus: AUC (0 to infinity) in human plasma at 10 mg administered as single dose. The data set is classed as ADME, cell-free. Set-up: dose 10 mg, time infinity. The method, boiled down: as §1
The test system of data set [10] is Homo sapiens. Kind of data set: Inhibition of HMG-CoA reductase in human assessed as decrease in AUC (0 to 72 hrs) of mevalonate level in plasma at 3 mg administered as single dose relative to control. The data set is classed as functional.
The test system of data set [11] is Homo sapiens. Kind of data set: Inhibition of HMG-CoA reductase in human assessed as decrease in AUC (0 to 24 hrs) of mevalonate level in plasma at 120 mg administered as single dose relative to control. Format: functional.
Data set [12] concerns Plasma. Kind of data set: fAUC (0 to infinity) in human plasma at 120 mg administered as single dose. Format: ADME, cell-free. In outline:
as §2

The test system of data set [13] is Plasma. Kind of data set: fAUC (0 to infinity) in human plasma at 240 mg administered as single dose. The data set is classed as ADME, cell-free. In outline: as §2
The subject of data set [14] is Homo sapiens. Kind of data set: Inhibition of HMG-CoA reductase in human assessed as decrease in AUC (0 to 24 hrs) of mevalonate level in plasma at 10 mg administered as single dose relative to control. Format: functional.
Data set [15] in a line: Cmax in human plasma at 3 mg administered as single dose. The data set is classed as ADME, organism-based. The arrangement: dose 3 mg. In outline: as §1
The subject of data set [16] is Homo sapiens. Put plainly: Inhibition of HMG-CoA reductase in human assessed as decrease in AUC (0 to 72 hrs) of mevalonate level in plasma at 320 mg administered as single dose relative to control. The data set is classed as functional.
Data set [17] in a line: Terminal half life in human plasma at 320 mg administered as single dose. The data set is classed as ADME, cell-free. Particulars: read-out: beta t1/2 (converted).
Data set [18] is described as follows: Cmax in human plasma at 10 mg administered as single dose. Set-up: dose 10 mg. Format: ADME, organism-based. In outline: as §1
Data set [19] concerns Homo sapiens. Kind of data set: Inhibition of HMG-CoA reductase in human assessed as decrease in AUC (0 to 72 hrs) of mevalonate level in plasma at 240 mg administered as single dose relative to control. Format: functional.
Data set [20] is described as follows: AUC (0 to infinity) in human plasma at 160 mg administered as single dose. Set-up: dose 160 mg, time infinity. The data set is classed as ADME, cell-free. The method, boiled down: as §1
The nature of data set [21]: Cmax in human plasma at 5 mg administered as single dose. Format: ADME, organism-based. The arrangement: dose 5 mg. The method, boiled down:
as §1

The test system of data set [22] is Plasma. Put plainly: fCmax in human plasma at 1 mg administered as single dose. The data set is classed as ADME, cell-free. The method, boiled down: as §2
Data set [23] relates to Plasma. Put plainly: fAUC (0 to infinity) in human plasma at 5 mg administered as single dose. The data set is classed as ADME, cell-free. The method, boiled down:
as §2

Data set [24] can be described thus: Cmax in human plasma at 1 mg administered as single dose. The data set is classed as ADME, organism-based. Set-up: dose 1 mg. In outline: as §1
The nature of data set [25]: Cmax in human plasma at 20 mg administered as single dose. Format: ADME, organism-based. The arrangement: dose 20 mg. The method, boiled down: as §1
For data set [26], the system named is Homo sapiens. Kind of data set: Inhibition of HMG-CoA reductase in human assessed as decrease in AUC (0 to 72 hrs) of mevalonate level in plasma at 20 mg administered as single dose relative to control. The data set is classed as functional.
The nature of data set [27]: AUC (0 to infinity) in human plasma at 1 mg administered as single dose. The data set is classed as ADME, cell-free. The arrangement: dose 1 mg, time infinity. In outline: as §1
The subject of data set [28] is Homo sapiens. Kind of data set: Inhibition of HMG-CoA reductase in human assessed as decrease in AUC (0 to 24 hrs) of mevalonate level in plasma at 20 mg administered as single dose relative to control. Format: functional.
Data set [29] in a line: Terminal half life in human plasma at 5 mg administered as single dose. The data set is classed as ADME, cell-free. Particulars: read-out: beta t1/2 (converted).
Data set [30] is described as follows: Terminal half life in human plasma at 80 mg administered as single dose. The data set is classed as ADME, cell-free. The conditions noted are these: read-out: beta t1/2 (converted).
In data set [31] the test system is Plasma. Put plainly: fAUC (0 to infinity) in human plasma at 80 mg administered as single dose. Format: ADME, cell-free. The method, boiled down: as §2
Data set [32] in a line: Terminal half life in human plasma at 1 mg administered as single dose. Format: ADME, cell-free. Particulars: read-out: beta t1/2 (converted).
The subject of the next data set is Liver. Put plainly: Ratio of fAUC (0 to 24 hrs) in liver to plasma in Sprague-Dawley rat at 25 mg/kg, po. The data set is classed as ADME, organism-based. The arrangement: dose 25 mg/kg, route oral. The conditions noted are these: other tissue. The method, boiled down: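 Sprague-Dawley rats given a single oral dose (10 or 25 mg/kg). Free drug measured in liver and plasma at 0, 0.5, 1, 2, 3, 4, 7 and 24 h, n = 3/time point.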

A short description of data set [33]: AUC (0 to infinity) in human plasma at 80 mg administered as single dose. The data set is classed as ADME, cell-free. The arrangement: dose 80 mg, time infinity. In outline: as §1
The subject of data set [34] is Plasma. Put plainly: fCmax in human plasma at 160 mg administered as single dose. Format: ADME, cell-free. The method, boiled down: as §2
Data set [35] can be described thus: Terminal half life in human plasma at 160 mg administered as single dose. The conditions noted are these: read-out: beta t1/2 (converted). The data set is classed as ADME, cell-free.
Data set [36] is described as follows: Terminal half life in human plasma at 20 mg administered as single dose. The data set is classed as ADME, cell-free. Particulars: read-out: beta t1/2 (converted).
Data set [37] can be described thus: AUC (0 to infinity) in human plasma at 5 mg administered as single dose. The data set is classed as ADME, cell-free. The arrangement: dose 5 mg, time infinity. The method, boiled down:
as §1

The nature of data set [38]: Cmax in human plasma at 80 mg administered as single dose. The arrangement: dose 80 mg. Format: ADME, organism-based. The method, boiled down: as §1
The subject of data set [39] is Plasma. Kind of data set: fAUC (0 to infinity) in human plasma at 1 mg administered as single dose. Format: ADME, cell-free.
For data set [40], the system named is Homo sapiens. Put plainly: Inhibition of HMG-CoA reductase in human assessed as decrease in LDL-cholesterol level in plasma at 10 mg administered qd for 14 days relative to control. Format: functional.

Broadly, the inhibition in vivo is the change of the read-out against control, counted positive when it falls. A word on the Cmax: it is the maximum level reached in the sampled fluid or tissue. The AUC(0-inf) is total exposure, with the tail of the curve extrapolated. Lower therefore signals less exposure. Usually pIC50 stands for the negative decadic logarithm of the IC50, by convention in mol/L. `O=C([O-])C[C@H](O)C[C@H](O)CCn1c(-c2ccc(F)cc2)nc(C(=O)NCc2cccc(F)c2)c1C1CC1.[Na+]`: the results for the half-life in data set [1] and in data set [17] were 4.06 h and 7.36 h, respectively. Also, the figures for the inhibition in vivo at 10 mg/kg with Rattus norvegicus and with Syrian golden hamster were 47% and -43%, respectively. In addition, the Cmax in data set [2] was 9.27 ng/mL; in data set [15], 0.0552 ng/mL; in data set [18], 0.355 ng/mL. For the same compound, the “inhibition (INH)” value with Homo sapiens [3] is reported as -56%; in the data set with Homo sapiens [10] it was -10%; in the data set on Homo sapiens [11], -46%; in the data set on Homo sapiens [14], -25%; in the data set with Homo sapiens [16], -28%; in the data set with Homo sapiens [19], -30%. Besides, the fCmax in the data set on Plasma [4] amounted to 12.8 ng/mL; with Plasma [6], 0.96 ng/mL. Further, the figures for the AUC(0-inf) in data set [5], in data set [7] and in [9] were 27.2 ng·h/mL, 12.5 ng·h/mL and 2.71 ng·h/mL, respectively. The pIC50 in the data set with Hepatocyte was 10.00. Further, the fAUC was determined as 0.786 ng·h/mL with Plasma [8], 3.63 ng·h/mL in the data set on Plasma [12] and 7.89 ng·h/mL in the data set on Plasma [13].
Turning to `Cc1ccc(CNC(=O)c2nn(-c3ccc(F)cc3)c(CC[C@@H](O)C[C@@H](O)CC(=O)O)c2C(C)C)cc1`, the AUC(0-inf) was found to be 25000 ng·h/mL in data set [20], 78.5 ng·h/mL in [27], 11800 ng·h/mL in [33] and 434 ng·h/mL in data set [37]. Also, the Cmax in [21] is 196 ng/mL; in [24], 33.5 ng/mL; in data set [25] it was 740 ng/mL; in data set [38], 4480 ng/mL. Besides, the fCmax in the data set with Plasma [22] was found to be 1.71 ng/mL; in the data set on Plasma [34] it was 347 ng/mL. Also, the results for the fAUC in the data set on Plasma [23], in the data set with Plasma [31] and in the data set with Plasma [39] were 22.1 ng·h/mL, 602 ng·h/mL and 4 ng·h/mL, respectively. Moreover, the “inhibition (INH)” value in the data set on Homo sapiens [26] is given as -17%; with Homo sapiens [28], -34%. Also, the half-life in data set [29] was 4.54 h; in data set [30] it was 6.28 h; in data set [32], 2.55 h; in data set [35], 8.87 h; in data set [36], 5.27 h. In the data set on Liver, the Ratio was found to be 128.
For `CC(C)c1nc(N(C)S(C)(=O)=O)nc(-c2ccc(F)cc2)c1/C=C/[C@@H](O)C[C@@H](O)CC(=O)O` [ROSUVASTATIN], in the data set on Homo sapiens [40], the “inhibition (INH)” value is 41.3%.
